Measurements of several laboratories.
In brackets after ≈: the same amount, converted by molar mass.
Organism: Staphylococcus aureus

CCOC(=O)C1=C(C)N2NC(C)(c3ccccc3O)N(C(Cc3c[nH]c4ccccc34)C(=O)O)C2=NC1c1ccc(Cl)cc1 (stereo not shown)
inhibition zone (microbial growth; ATCC25923; 15 µg/mL, 24 h): 30 mm

CNC(=O)c1cc(Oc2ccc(NC(=O)NC34CC5CC(CC(C5)C3)C4)cc2)ccn1
MIC (microbial growth; NCTC8325): > 100 µM

O=C(Sc1cccccc1=O)c1ccc(C(F)(F)F)cc1
MIC80 (microbial growth, broth dilution; ATCC29213): > 100 µM

O=C(O)CN1C(=O)/C(=C/c2ccc(-c3ccc(N(c4ccccc4)c4ccccc4)cc3)cc2)NC1=S
MBC (microbial killing, broth dilution; ATCC43300): 3.9 µg/mL (≈ 7.71 µM)

C#CCCCCC(=O)NC(C)C
MIC (microbial growth; NCTC8325): > 100 µM

O=C1NC(=S)N/C1=C\c1c2ccccc2c(-c2ccc(N(c3ccccc3)c3ccccc3)cc2)c2ccccc12
MBC (microbial killing, broth dilution; ATCC25923): > 1000 µg/mL

CC1COc2c(N3CCN(C)CC3)c(F)cc3c(=O)c(C(=O)O)cn1c23 (stereo not shown)
MIC (microbial growth; NCTC8325): 0.5 to 2 µM

O=C1NC(=S)S/C1=C\c1ccc(-c2ccc(N(c3ccccc3)c3ccccc3)cc2)c2ccccc12
MBC (microbial killing, broth dilution; ATCC6538): > 1000 µg/mL

Clc1ccc(-c2nc3ccccc3[nH]2)cc1Cl
MIC (microbial growth, broth dilution; ATCC29213 MSSA): 32 µg/mL

CCCCCCCCCCCCCC(O)CC(O)CO (stereo not shown)
IC50 (microbial growth, broth dilution; ATCC33591 MRSA; drug-resistant strain): 8.26 µg/mL (≈ 28.6 µM)

O=C(O)CN1C(=O)/C(=C/c2ccc(-c3ccc(N(c4ccccc4)c4ccccc4)cc3)c3ccccc23)SC1=S
MBC (microbial killing, broth dilution; ATCC25923): > 1000 µg/mL

[H]/N=C(/N)N[C@H]1[C@H](O)[C@@H](O)[C@H](O[C@@H]2O[C@@H](C)[C@](O)(C=O)[C@H]2O[C@@H]2O[C@@H](CO)[C@H](O)[C@@H](O)[C@@H]2NC)[C@@H](N/C(N)=N\[H])[C@@H]1O
inhibition zone (microbial growth, well diffusion; NCIM5021; 250 µg/mL): 22 mm

C#CCCCCCCCCC=CCC(O)CC(O)CO (stereo not shown)
IC50 (microbial growth, broth dilution; ATCC33591 MRSA; drug-resistant strain): > 200 µg/mL

Cc1nn(-c2nc3ccccc3s2)c2c1C(=O)c1ccccc1-2
inhibition zone (microbial growth, well diffusion; NCIM5021; 125 µg/mL): 9 mm

COc1ccc(-c2cc3c(C)nc(N)nc3n([C@H]3CC[C@H](OCCO)CC3)c2=O)cn1
MIC (microbial growth; NCTC8325): > 30 µM

Cc1nn(-c2nc3ccc(Cl)cc3s2)c2c1C(=O)c1ccccc1-2
inhibition zone (microbial growth, well diffusion; NCIM5021; 250 µg/mL): 10 mm

CNC(=O)c1cc(Oc2ccc(NC(=O)Nc3ccc(Oc4ccccc4)cc3)cc2)ccn1
MIC (microbial growth; NCTC8325): > 100 µM

CN[C@H](CC(C)C)C(=O)N[C@H]1C(=O)N[C@@H](CC(N)=O)C(=O)N[C@H]2C(=O)N[C@H]3C(=O)N[C@H](C(=O)N[C@H](C(=O)O)c4cc(O)cc(O)c4-c4cc3ccc4O)[C@H](O)c3ccc(c(Cl)c3)Oc3cc2cc(c3O[C@@H]2O[C@H](CO)[C@@H](O)[C@H](O)[C@H]2O[C@H]2C[C@](C)(N)[C@H](O)[C@H](C)O2)Oc2ccc(cc2Cl)[C@H]1O
inhibition zone (microbial growth, disc diffusion; ATCC29213; 250 µg/disc, 24 h): 21 mm

Cc1ccc2nc(-n3nc(C)c4c3-c3ccccc3C4=O)sc2c1
inhibition zone (microbial growth, well diffusion; NCIM5021; 125 µg/mL): 11 mm

O=C(O)CN1C(=O)/C(=C/c2ccc(-c3ccc(N(c4ccccc4)c4ccccc4)cc3)cc2)SC1=S
MBC (microbial killing, broth dilution; ATCC43300): 7.8 µg/mL (≈ 14.9 µM)

COc1ccc2nc(-n3nc(C(C)C)c4c3-c3ccccc3C4=O)sc2c1
inhibition zone (microbial growth, well diffusion; NCIM5021; 1000 µg/mL): 11 mm

CCn1c(-c2nonc2N)nc2c(C#CC(C)(C)O)ncc(OC[C@H]3CCCNC3)c21
MIC (microbial growth; NCTC8325): > 30 µM

O=C(Sc1cccccc1=O)c1ccccc1C(F)(F)F
MIC80 (microbial growth, broth dilution; ATCC29213): 100 µM (≈ 31 µg/mL)

CC(C)c1nn(-c2nc3ccc(Cl)cc3s2)c2c1C(=O)c1ccccc1-2
inhibition zone (microbial growth, well diffusion; NCIM5021; 1000 µg/mL): 12 mm

O=C1NC(=S)S/C1=C\c1ccc(-c2ccc(N(c3ccccc3)c3ccccc3)cc2)cc1
MBC (microbial killing, broth dilution; ATCC6538): > 1000 µg/mL

Cc1nn(-c2nc3ccc(Br)cc3s2)c2c1C(=O)c1ccccc1-2
inhibition zone (microbial growth, well diffusion; NCIM5021; 1000 µg/mL): 12 mm

CN1CCC(CNc2ccc3ncc(-c4cccc(OC(F)(F)F)c4)n3n2)CC1
MIC (microbial growth; NCTC8325): > 30 µM

CC(=O)Oc1cccc2c1[nH]c1c(C3=C[C@@]4(O)CC/C=C\CCCCN5CC[C@@H]3[C@]3(C[C@@H]6/C=C\CCCCN6[C@H]34)C5)nccc12
IC50 (microbial growth; MRSA; drug-resistant strain): 0.45 µg/mL (≈ 0.742 µM)

CC(C)Cc1nn(-c2nc3ccc(Br)cc3s2)c2c1C(=O)c1ccccc1-2
inhibition zone (microbial growth, well diffusion; NCIM5021; 250 µg/mL): 11 mm

CC1(C)S[C@@H]2[C@H](NC(=O)[C@H](N)c3ccccc3)C(=O)N2[C@H]1C(=O)O
inhibition (microbial growth, agar dilution; ATCC29213; 26.93 µM): 100%

O=C1NC(=S)S/C1=C\c1c2ccccc2c(-c2ccc(N(c3ccccc3)c3ccccc3)cc2)c2ccccc12
MBC (microbial killing, broth dilution; ATCC6538): > 1000 µg/mL

COc1c(N2C[C@@H]3CCCN[C@@H]3C2)c(F)cc2c(=O)c(C(=O)O)cn(C3CC3)c12
MIC90 (microbial growth; ATCC700699): 0.24 µg/mL (≈ 0.598 µM)

C#CCCCCC(=O)N1CCN(c2ccccc2)CC1
MIC (microbial growth; NCTC8325): > 100 µM

CC[C@H](C)[C@H](NC(=O)OCC1c2ccccc2-c2ccccc21)C(=O)Sc1cccccc1=O
MIC80 (microbial growth, broth dilution; ATCC29213): > 100 µM
